Published values pooled from the literature.
Protocols differ between the studies behind these lines.
Target: Mitogen-activated protein kinase kinase kinase 5 (MAP3K5, Homo sapiens, UniProt Q99683)
Residues used in one study (Q99683 1-1374): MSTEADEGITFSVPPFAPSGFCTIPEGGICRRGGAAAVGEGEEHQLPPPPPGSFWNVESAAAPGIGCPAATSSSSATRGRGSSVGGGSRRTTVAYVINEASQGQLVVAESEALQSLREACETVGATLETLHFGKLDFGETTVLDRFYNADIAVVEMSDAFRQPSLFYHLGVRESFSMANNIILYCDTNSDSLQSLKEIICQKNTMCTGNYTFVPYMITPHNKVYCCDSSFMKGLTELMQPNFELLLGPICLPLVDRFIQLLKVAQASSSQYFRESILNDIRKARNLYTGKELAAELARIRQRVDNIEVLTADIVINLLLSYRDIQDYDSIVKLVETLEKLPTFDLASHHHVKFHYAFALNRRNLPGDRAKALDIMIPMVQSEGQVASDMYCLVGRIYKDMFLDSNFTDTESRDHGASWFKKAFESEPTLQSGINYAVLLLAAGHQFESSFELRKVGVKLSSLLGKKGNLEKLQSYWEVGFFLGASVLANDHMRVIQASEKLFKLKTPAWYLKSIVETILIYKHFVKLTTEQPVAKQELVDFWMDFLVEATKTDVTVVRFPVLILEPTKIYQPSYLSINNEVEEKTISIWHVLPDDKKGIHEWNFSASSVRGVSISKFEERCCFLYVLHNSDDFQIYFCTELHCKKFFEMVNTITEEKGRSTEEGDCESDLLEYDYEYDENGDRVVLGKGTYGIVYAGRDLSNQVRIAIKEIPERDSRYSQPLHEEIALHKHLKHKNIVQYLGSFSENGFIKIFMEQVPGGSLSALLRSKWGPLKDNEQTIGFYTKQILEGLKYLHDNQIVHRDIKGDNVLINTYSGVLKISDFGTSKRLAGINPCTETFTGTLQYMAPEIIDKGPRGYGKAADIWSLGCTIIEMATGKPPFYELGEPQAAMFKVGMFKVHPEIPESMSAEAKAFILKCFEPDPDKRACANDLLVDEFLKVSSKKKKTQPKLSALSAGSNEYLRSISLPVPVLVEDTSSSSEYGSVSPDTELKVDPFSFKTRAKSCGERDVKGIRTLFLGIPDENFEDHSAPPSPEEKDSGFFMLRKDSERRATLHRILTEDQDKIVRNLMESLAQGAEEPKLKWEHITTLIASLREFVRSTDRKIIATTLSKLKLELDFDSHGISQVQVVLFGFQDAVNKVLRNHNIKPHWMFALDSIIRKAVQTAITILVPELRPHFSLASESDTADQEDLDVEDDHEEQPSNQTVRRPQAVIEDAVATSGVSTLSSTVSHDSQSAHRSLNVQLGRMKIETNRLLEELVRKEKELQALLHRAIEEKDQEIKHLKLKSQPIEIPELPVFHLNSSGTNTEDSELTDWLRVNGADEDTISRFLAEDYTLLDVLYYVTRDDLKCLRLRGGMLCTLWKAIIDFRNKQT

The remaining binding of COc1cnc(Nc2cccc(S(N)(=O)=O)c2)nc1N1CCN(c2ccccc2)C(=O)C1 is reported as 100% (binding; competition with immobilised ligand; 1 µM).
With C[C@@H](c1ccc(-n2cnc3c(N)ncnc32)cc1)N1CCc2nn(C)c(Cc3ccccc3)c2C1=O the remaining binding was 95% (binding; competition with immobilised ligand; 0.1 µM).
For Cn1cc(Cl)c2c(Oc3c(F)cc(Nc4cc(Cl)nc(N)n4)cc3F)ccnc21, the remaining binding was 97% (cell-free assay; competition with immobilised ligand; 0.1 µM).
N[C@@H]1CCN(c2nccc(-c3cnn4ncccc34)n2)C1 gave a remaining binding of 100% (binding; 1 µM).
CNC(=O)[C@@H]1CC[C@@H](n2c(-c3ccc4cnccc4c3)nc3ccc(C(=O)NCc4cccc(C(N)=O)c4)cc32)C1 gave a remaining binding of 92% (binding; competition with immobilised ligand; 1 µM).
CN(CCCC(F)(F)F)c1nccc(-c2cnn3ncccc23)n1 gave a remaining binding of 76% (binding; 1 µM).
The remaining binding of O=C(O)[C@@H]1[C@@H](Cn2nnc3ccccc3c2=O)CC[C@H]1C(=O)c1ccc(OCCC2CCOCC2)cc1 is reported as 94% (cell-free assay; competition with immobilised ligand; 1 µM).
With F[C@@H]1CCN(c2nccc(-c3cnn4ncccc34)n2)C1 the remaining binding was 83% (binding; 1 µM).
With O=C(Nc1c[nH]nc1C(=O)NC1CCNCC1)c1cc(F)cc(F)c1 the remaining binding was 100% (binding; competition with immobilised ligand; 1 µM).
The remaining binding of C[C@@H]1CN(c2cc(-c3nn(C)c4ccc(OC5(C)CC5)cc34)ncn2)C[C@H](C)O1 is reported as 100% (cell-free assay; competition with immobilised ligand; 1 µM).
With Nc1ncc2c(n1)-c1c([nH]c3ccc(C#CC4CC4)cc13)CCCC2 the remaining binding was 100% (binding; competition with immobilised ligand; 1 µM).
Cc1nc(N2CC[C@@H](O)C2)ncc1-c1cc(C(F)(F)F)cc2[nH]ncc12 gave a remaining binding of 100% (binding; competition with immobilised ligand; 1 µM).
CN(c1nccc(-c2cnn3ncccc23)n1)C1CC1 gave a remaining binding of 100% (binding; 1 µM).
O=C(Nc1ccc(Oc2ccc(F)cc2)cc1)N1CCc2ncccc2[C@H]1c1ccc(F)cc1 has a remaining binding of 87% (cell-free assay; competition with immobilised ligand; 1 µM).
With CN(C)c1ncc(F)c(-c2cnn3ncccc23)n1 the remaining binding was 100% (binding; 1 µM).
For O=C(NCCCN1CCOCC1)c1ccc(Nc2nccc(-c3cc4ccccc4s3)n2)cc1, the remaining binding was 100% (binding; competition with immobilised ligand; 1 µM).
For N#Cc1ccc(Nc2ccc3[nH]c(=O)[nH]c3c2)c(Cl)c1, the remaining binding was 90% (cell-free assay; competition with immobilised ligand; 1 µM).
For O=C(c1ccc(Nc2ncc(Cl)c(-c3ccc(Cl)s3)n2)cc1)N1CCC(N2CCCC2)CC1, the remaining binding was 100% (binding; competition with immobilised ligand; 1 µM).
For CCN1CCN(Cc2ccc(C(=O)Nc3ccc(C)c(Oc4ccc5c(c4)CC(=O)N5)c3)cc2C(F)(F)F)CC1, the remaining binding was 100% (binding; competition with immobilised ligand; 1 µM).
For COc1ccnn2ncc(-c3ccnc(N(C)C)n3)c12, the remaining binding was 100% (binding; 1 µM).
The remaining binding of O=C(c1ccc(Nc2ncc(Cl)c(-c3cc4ccccc4s3)n2)cc1)N1CCC(N2CCCC2)CC1 is reported as 100% (binding; competition with immobilised ligand; 1 µM).
